High-throughput results from PubChem.
A selection: hits, their analogues and other compounds. The true share with any hit is near 1.7%.
LMPTP block = LMPTP phosphatase inhibitors, primary screen, biochemical, fluorescence intensity, uHTS; recombinant LMPTP-A, OMFP fluorogenic substrate; hit rate 0.22% among 360,000; Low molecular weight phosphotyrosine protein phosphatase (Homo sapiens), P24666; inhibition, % at 20 µM;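 active = compounds that cut the enzyme signal by at least half of the control window in the single-dose screen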;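 also: plate controls were DMSO wells with enzyme plus substrate for no effect and substrate without enzyme for full effect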
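Test system: LMPTP-A phosphatase enzyme; input: 0.625 nM LMPTP-A final; reagent: OMFP substrate, 400 µM final; compound dosing: 20 µM single dose, 3% DMSO; incubation: 50 min dark incubation at room temperature; measured by: endpoint fluorescence intensity from OMFP dephosphorylation; measure: % inhibition relative to no-enzyme and uninhibited control wells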
SUMO1 PPI mod = modulators of SUMO1 protein-protein interactions, primary screen, biochemical, uHTS; SUMO1 binding to a labelled peptide, TR-FRET, 1 h; inhibition, % at 20 µM; hit rate 0.33% among 360,000; AID 602429, 2012; in the data active = inhibition above about 37%
DNMT1 inh = human DNMT1 methyltransferase inhibitors, primary screen, biochemical, molecular beacon, fluorescence, HinP1I cleavage, uHTS | inhibition (reported as % activation of signal), % at 10 µM | hit rate 0.83% among 360,000 | DNA (cytosine-5)-methyltransferase 1 (Homo sapiens), P26358; in the data active = inhibition above about 50%
STEP block = STEP phosphatase inhibitors, primary screen, biochemical, fluorescence intensity, uHTS. Tyrosine-protein phosphatase non-receptor type 5 (Homo sapiens), P54829. recombinant STEP, OMFP fluorogenic substrate. inhibition, % at 20 µM. hit rate 0.25% among 360,000;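 active = inhibition at 20 µM, scaled per plate between control wells, above about 37%, limit read from the data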;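 also: 0% = DMSO with enzyme and substrate and 100% = substrate only without enzyme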
Target sequence (P54829 whole entry, looked up): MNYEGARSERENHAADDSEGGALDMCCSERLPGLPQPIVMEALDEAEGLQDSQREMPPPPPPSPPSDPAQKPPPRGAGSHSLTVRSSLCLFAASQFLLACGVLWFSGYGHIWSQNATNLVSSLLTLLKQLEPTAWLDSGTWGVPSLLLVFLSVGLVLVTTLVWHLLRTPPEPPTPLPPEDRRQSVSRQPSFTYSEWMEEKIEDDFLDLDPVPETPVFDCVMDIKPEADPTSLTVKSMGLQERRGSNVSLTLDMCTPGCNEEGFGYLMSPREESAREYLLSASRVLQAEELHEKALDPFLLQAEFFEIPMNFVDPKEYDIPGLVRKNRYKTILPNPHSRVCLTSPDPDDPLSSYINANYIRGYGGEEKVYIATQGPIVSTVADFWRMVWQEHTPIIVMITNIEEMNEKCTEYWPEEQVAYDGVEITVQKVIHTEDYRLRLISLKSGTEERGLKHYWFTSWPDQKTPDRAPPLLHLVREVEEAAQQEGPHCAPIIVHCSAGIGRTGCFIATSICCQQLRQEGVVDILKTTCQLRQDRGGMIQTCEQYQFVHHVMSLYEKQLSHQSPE
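Also added – OMFP at 25 µM · Test system – STEP tyrosine phosphatase · Technique – FITC-channel fluorescence of OMFP product · Schedule – 20 min at room temperature, dark · Evaluation – control-normalized % inhibition with plate pattern correction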
Scp1 inh = Scp-1 phosphatase inhibitors, primary screen, biochemical, colorimetric, uHTS. Recombinant Scp1, phosphopeptide, malachite green phosphate absorbance. inhibition, % at 20 µM. hit rate 0.88% among 340,000;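 active = inhibition above about 50% at 20 µM, limit read from the data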;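 also: plate controls were DMSO wells with enzyme for no effect and wells lacking enzyme for full effect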
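Test system: SCP-1 catalytic domain; Buffer or medium: Acidic Tris acetate buffer with magnesium and detergent; Also added: Phosphorylated 17-residue peptide substrate; Compound: single 20 µM dose, 1% DMSO; Schedule: enzyme reaction 45 min at room temperature, colour 5 min, stabilisation 30 min; Signal: Phosphate-binding colour reagent, absorbance read at 630 nm.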
* marks the source's active call; other numbers are inactive results; . = not tested or not shown.

SMILES	LMPTP block	SUMO1 PPI mod	DNMT1 inh	STEP block	Scp1 inh
O=C(CNC(=O)c1ccccc1)N/N=C/c1ccccc1Cl	-1	48*	-5	-1	-6
COc1ccc(C(=O)CSc2nnc(CNC(=O)c3ccco3)n2C)cc1	-2	-1	0	-1	-4
CCc1nc(N)nc(N)c1-c1ccc(Cl)c(N=[N+]=[N-])c1	58*	9	-8	-1	5
O=C(Nc1ccc2oc(=O)ccc2c1)c1ccc(-c2ccccc2[N+](=O)[O-])o1	11	57*	-2	7	0
Cc1ccc(C(=O)N/N=C/c2ccc([N+](=O)[O-])s2)cc1	47	-19	3	24	104*
Cc1ccc(S(=O)(=O)NCCC(=O)NNC(=O)COc2ccccc2Cl)cc1C	0	2	3	2	-8
CCOC(=O)Cc1cc(=O)n(-c2nc3ccccc3s2)[nH]1	0	38*	7	2	-5
N#CC1=C(N)OC2=C(C(=O)CC(c3ccco3)C2)C1c1ccc(OCc2c(F)cccc2Cl)cc1 (stereo not drawn)	65*	13	1	2	14
Cc1cccc(C(=O)OCC(=O)N2CC(C)OC(C)C2)c1C (stereo not drawn)	-1	-6	1	0	1
COC(=O)C(C)N1C(=O)S/C(=C\c2ccc(-c3ccc(C(=O)O)cc3C)o2)C1=O (stereo not drawn)	2	-3	19	8	64*
O=C1c2ccccc2C(=O)c2c([N+](=O)[O-])ccc(O)c21	8	3	48	32	67*
CCC(COC)Oc1cc(NCc2ccccc2)c2ncn(C(C)C)c2c1 (stereo not drawn)	3	-1	54*	-1	-5
Cn1c(=O)c2c(SCC(=O)N3CCCCC3)nc(-c3ccccc3F)nc2n(C)c1=O	0	-30	-1	3	0
Oc1ccc(/C=N/NC(=S)Nc2cccnc2)c(O)c1O	84*	81*	3	16	6
COCCCNC(=S)N/N=C/c1ccc(OC)c(Br)c1	-1	-8	1	-2	-7
COc1cc([N+](=O)[O-])ccc1NC(=O)CSc1ccccn1	0	-27	-4	0	.
Cc1cc2cc(CNS(=O)(=O)c3ccccc3)ccc2n1C	32	-26	26	1	-6
CC(=O)C(=Cc1cccc(C#N)c1)C(=O)c1ccccc1	-1	7	-8	0	.
Oc1[nH]c2ccccc2c1N=Nc1ccccc1Cl	-1	-3	54*	-4	7
CCN(CC)C(=O)c1ccc(CS(=O)(=O)Cc2ccccc2)cc1	-1	-2	-1	-1	8
COc1ccc(NC(=O)CSc2nc3sc(C)cc3c(=O)n2C)c(OC)c1	0	-16	-1	1	-7
O=C1/C(=C\c2cc(Cl)c(O)c(Cl)c2)SC(=S)N1Cc1ccccc1	0	37	59*	-151	17
O=C1Nc2ccccc2/C1=C/c1cnc(-c2ccccc2)[nH]1	18	43*	27	-5	-3
O=C(Nc1cc(NC(=O)c2ccccc2F)ccc1Cl)c1ccccc1	1	5	-2	0	1
Clc1ccc(-c2cnc3n2CCCCC3)cc1	0	43*	1	0	3
SMILES	LMPTP block	SUMO1 PPI mod	DNMT1 inh	STEP block	Scp1 inh
Cc1cc(Cl)ccc1C(O)c1ncc(-c2cccc3ccccc23)[nH]1 (stereo not drawn)	1	-5	-1	0	.
Cc1cccc(C)c1NC(=O)CSCC(=O)c1ccc(O)c(O)c1	48*	-2	1	-2	-2
CC(NC(=O)CN(c1ccc(F)cc1)S(C)(=O)=O)c1ccccc1 (stereo not drawn)	-1	-3	0	1	-6
O=C(CN1C(=O)/C(=C/c2ccccc2F)SC1=S)NC1C=CS(=O)(=O)C1 (stereo not drawn)	27	-1	54*	14	17
Cc1ccc(N2C(=O)c3cccc4c(N)ccc(c34)C2=O)c2cccnc12	40	-13	48	-23	67*
Cc1cc(OCCN2CCOCC2)ccc1Cl	0	-1	2	-1	-1
C=CCOc1ccc(/C=C/C(=O)OCC(=O)N(C)CC(=O)Nc2ccc(F)cc2)cc1	0	-7	0	-1	-1
NS(=O)(=O)c1ccc(CNC(=O)COc2ccc3c4c(c(=O)oc3c2)CCCC4)cc1	0	63*	-1	3	-1
O=C(Cc1c[nH]c2ccccc12)N1CCN(S(=O)(=O)c2cccc(Cl)c2Cl)CC1	3	2	-5	1	0
O=C(NCc1ccco1)c1ccc(Cn2cc([N+](=O)[O-])cn2)o1	-1	-11	4	-1	0
CCn1c(CNC(=O)c2ccccc2OC)nnc1SCC(=O)c1ccc(F)cc1	-1	1	1	0	-2
O=C1c2cccc3cccc(c23)C(=O)C1(O)O	57*	-26	3	6	-10
C=CCCCCCCCCC(=O)N1CCN(c2cc3c(cc2F)c(=O)c(C(=O)O)cn3CC)CC1	17	2	2	4	-19
O=c1c2ccccc2[nH]c2ccc(O)cc12	7	5	33	8	61*
CCOc1cc(CNc2ccc(O)cc2)ccc1OCc1ccc(Cl)cc1Cl	22	52*	80*	16	-2
O=C(NCc1ccco1)c1cc2cc3ccc(Cl)cc3nc2o1	-1	-14	18	0	0
COc1ccc(N=C2S/C(=C\c3ccc(OCC(=O)O)cc3)C(=O)N2CCc2c[nH]c3ccccc23)cc1	40	98*	-21	96*	21
CCOc1ccc(C(=O)COC(=O)Cc2n[nH]c(=O)c3ccccc23)cc1	0	48*	-2	1	-9
CCc1ccc(C2CC3C(CN2S(=O)(=O)c2ccc(C)cc2)[C@@H](O)C[C@@H](c2ccc(CC)cc2)N3S(=O)(=O)c2ccc(C)cc2)cc1 (stereo partly drawn)	2	2	.	.	.
CCC(CO)Oc1cc(NC(=O)c2ccc(N)cc2)c2ncn(C(C)C)c2c1 (stereo not drawn)	2	102*	-7	-2	5
